Molecules are shown by their SMILES. Active and inactive are the calls of the source. The rule behind the calls is not given here.

The test system of assay [1] is Rattus norvegicus. Description: Locomotory activity was determined in non pretreated rats at a dose of 3.2 umol/kg by subcutaneous administration. It is filed as functional. In short, it runs like this: (§1)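 Untreated rats received test drug sc 5 min before a 30-min session in photocell motility meters, with accumulated counts recorded. Activity is expressed as percent of saline controls, mean ± SEM, n = 3-5. Gross behaviour was observed through a semitransparent mirror. Differences from saline controls were assessed by Student's t test.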

Assay [2] deals with Rattus norvegicus. The experiment in a line: In vivo DOPA accumulation in reserpine pretreated rat limbic system by subcutaneous administration; I denotes inactive. It is filed as functional, organism-based. Put shortly:
(§2)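 Rats received reserpine (5 mg/kg sc) 18 h, test drug sc 60 min and NSD 1015 (100 mg/kg ip) 30 min before death, with saline controls. Limbic or striatal DOPA was measured. Dose for half-maximal decrease was estimated from 4-7-dose curves (n = 3-5), minimal level as % of control.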

Assay [3] deals with Rattus norvegicus. The experiment in a line: In vivo DOPA accumulation in non pretreated rat striatum system by subcutaneous administration; I denotes inactive. Type of assay: functional, organism-based. Put shortly:
(§3)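 Rats without pretreatment received test drug sc 65 min and NSD 1015 (100 mg/kg ip) 30 min before death, with saline controls. DOPA was measured in limbic or striatal tissue. Dose for half-maximal change was estimated from 4-5-dose curves (n = 3-5), maximal level as % of control.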

Assay [4] has as its system Rattus norvegicus. Description: In vivo DOPA accumulation in reserpine pretreated rat striatum system by subcutaneous administration; denotes inactive. Type of assay: functional, organism-based. Put shortly:
as §2

For assay [5], the system named is Rattus norvegicus. The experiment in a line: Locomotory activity was determined in reserpine pretreated rats at a dose of 52 umol/kg by subcutaneous administration. Value is the accumulation counts/30 min. It is filed as functional. In short, it runs like this: (§4)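 Rats were given reserpine 5 mg/kg sc 18 h beforehand, then test drug sc immediately before the activity session. Motor activity was recorded by photocells in motility meters as accumulated counts over 30 min, mean ± SEM, n = 3-4. Gross behaviour was watched for signs of stimulation. Reserpine-only controls were included.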

For assay [6], the system named is Rattus norvegicus. The experiment in a line: Locomotory activity was determined in non pretreated rats at a dose of 52 umol/kg by subcutaneous administration. Type of assay: functional. In short, it runs like this: as §1
The test system of assay [7] is Rattus norvegicus. Description: In vivo DOPA accumulation in non pretreated rat limbic system by subcutaneous administration; I denotes inactive. It is filed as functional, organism-based. In short, it runs like this: as §3
For assay [8], the system named is Rattus norvegicus. Description: Induced locomotor stimulation was determined in non pretreated rats at a dose of 52 uM/kg by subcutaneous administration. Type of assay: functional. Put shortly:
as §1

Assay [9] deals with Rattus norvegicus. Description: Change in rectal temperature induced by DiPr-5,6-ADTN at a dose of 204 umol/kg of compound by subcutaneous administration. It is filed as functional. In short, it runs like this:
(§5)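 Rats received DiPr-5,6-ADTN (0.25 μmol/kg sc) 100 min and test compound sc 40 min before death. Rectal temperature change (°C) was recorded between 60 and 100 min after DiPr-5,6-ADTN. Values are mean ± SEM, n = 4, with Student's t test vs DiPr-5,6-ADTN alone.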

The target of assay [10] is T1, Dopamine receptor (Rattus norvegicus) (UniProt P25115+P19020+P30729+P18901+P61169). The note with it: 13 uM.
In assay [11] the test system is Rattus norvegicus. Description: Change in rectal temperature induced by DiPr-5,6-ADTN at a dose of 3.2 umol/kg of compound by subcutaneous administration. Type of assay: functional. Put shortly:
as §5

The test system of assay [12] is Rattus norvegicus. The experiment in a line: In vivo DOPA accumulation in reserpine pretreated rat striatum system by subcutaneous administration; I denotes inactive. It is filed as functional, organism-based. In short, it runs like this: as §2
For assay [13], the system named is Rattus norvegicus. The experiment in a line: Induced locomotor stimulation was determined in non pretreated rats at a dose of 204 umol/kg by subcutaneous administration. Type of assay: functional.
The test system of assay [14] is Rattus norvegicus. Description: Induced locomotor stimulation in non pre-treated rats by 13 umol/kg s.c. administration. Type of assay: functional.
Assay [15] deals with Rattus norvegicus. The experiment in a line: Change in rectal temperature induced by DiPr-5,6-ADTN at a dose of 52 umol/kg of compound by subcutaneous administration. Type of assay: functional. Put shortly: as §5
Assay [16] concerns the target T1, Dopamine receptor (Rattus norvegicus). The experiment in a line: Ability to displace the Dopamine receptor agonist DiPr-5,6-ADTN from rat striatal binding sites in vivo at a dose of 52 uM/kg by subcutaneous administration. It is filed as organism-based.
The test system of assay [17] is Rattus norvegicus. Description: Change in rectal temperature induced by DiPr-5,6-ADTN at a dose of 13 umol/kg of compound by subcutaneous administration. Type of assay: functional. In short, it runs like this: as §5
The subject of assay [18] is Rattus norvegicus. The experiment in a line: In vivo DOPA accumulation in non pre-treated rat striatal system following s.c. administration. Particulars: sc. It is filed as functional. In short, it runs like this: as §3
The test system of assay [19] is Rattus norvegicus. The experiment in a line: In vivo DOPA accumulation in non pre-treated rat limbic system following s.c. administration. It is filed as functional. The note with it: sc. Put shortly:
as §3

Assay [20] concerns the target T1, Dopamine receptor (Rattus norvegicus). The experiment in a line: In vivo displacement of DiPr-5,6-ADTN from Dopamine receptors in rat striatum. It is filed as organism-based.
Assay [21] deals with Rattus norvegicus. Description: Induced locomotor stimulation in non pre-treated rats by 52 umol/kg s.c. administration. It is filed as functional.
Assay [22] has as its system Rattus norvegicus. The experiment in a line: ((+)-UH-232) induced locomotor stimulation was determined in non pretreated rats at a dose of 3.2 umol/kg by subcutaneous administration. It is filed as functional.
The target of assay [23] is T1, Dopamine receptor (Rattus norvegicus). Particulars: 204 uM.
In assay [24] the test system is Rattus norvegicus. Description: Locomotory activity was determined in reserpine pretreated rats at a dose of 125 umol/kg by subcutaneous administration. Value is the accumulation counts/30 min. Type of assay: functional. Put shortly:
as §4

In assay [25] the test system is Rattus norvegicus. Description: In vivo DOPA accumulation in reserpine pretreated rat limbic system by subcutaneous administration. It is filed as functional. Particulars: sc. Put shortly:
as §2

The test system of assay [26] is Rattus norvegicus. Description: In vivo DOPA accumulation in reserpine pretreated rat striatum system by subcutaneous administration. It is filed as functional. Particulars: sc. In short, it runs like this: as §2
The test system of assay [27] is Rattus norvegicus. Description: ((+)-UH-232) induced locomotor stimulation was determined in non pretreated rats at a dose of 52 umol/kg by subcutaneous administration. It is filed as functional.
Assay [28] deals with T1, Dopamine receptor (Rattus norvegicus). Description: Ability to displace the Dopamine receptor agonist DiPr-5,6-ADTN from rat striatal binding sites in vivo at a dose of 52 umol/kg by subcutaneous administration. It is filed as organism-based.
Assay [29] has as its system Rattus norvegicus. The experiment in a line: Induced locomotor stimulation was determined in non pretreated rats at a dose of 13 umol/kg by subcutaneous administration. Type of assay: functional.
The subject of assay [30] is Rattus norvegicus. Description: ((+)-UH-232) induced locomotor stimulation was determined in non pretreated rats at a dose of 204 umol/kg by subcutaneous administration. It is filed as functional.
Assay [31] deals with Rattus norvegicus. Description: Change in rectal temperature induced by DiPr-5,6-ADTN at a dose of 13 subcutaneous administration. Type of assay: functional. In short, it runs like this:
as §5

Assay [32] has as its system Rattus norvegicus. The experiment in a line: Induced locomotor stimulation was determined in non pretreated rats at a dose of 3.2 umol/kg by subcutaneous administration. It is filed as functional. Put shortly: as §1
The subject of assay [33] is Rattus norvegicus. The experiment in a line: ((+)-UH-232) induced locomotor stimulation was determined in non pretreated rats at a dose of 13 umol/kg by subcutaneous administration. Type of assay: functional.
For assay [34], the target named is T1, Dopamine receptor (Rattus norvegicus). Description: Ability to displace the Dopamine receptor agonist DiPr-5,6-ADTN from rat striatal binding sites in vivo at a dose of 13 umol/kg by subcutaneous administration. It is filed as organism-based.

As to `CCCN[C@H]1CCc2c(OC)cccc2[C@H]1C`, the Activity in the assay with Rattus norvegicus [1] came out at 113%; with Rattus norvegicus [5], 12 counts/30 min; in the assay on Rattus norvegicus [6], 119%. The ED50 entry in the assay on Rattus norvegicus [2], with Rattus norvegicus [3], in the assay on Rattus norvegicus [4] and in the assay with Rattus norvegicus [7] was “inactive” throughout.
As to `CCCN(CCC)[C@@H]1CCc2c(OC)cccc2[C@@H]1C`, the Activity in the assay with Rattus norvegicus [1] was 152%; in the assay with Rattus norvegicus [8], 24%; with Rattus norvegicus [13], 22%; in the assay with Rattus norvegicus [14], 78%; in the assay on Rattus norvegicus [21], 70%; with Rattus norvegicus [5] it was 4 counts/30 min. Besides, in the assay with Rattus norvegicus [22], the Activity came to 105%. The Body temp change in the assay with Rattus norvegicus [9] is 0.45 °C; in the assay with Rattus norvegicus [11], -0.03 °C; in the assay on Rattus norvegicus [15], 0.45 °C; in the assay on Rattus norvegicus [17] it was 1.4 °C. Besides, the Binding in assay [10] was found to be 61%; in assay [16] it was 34%; in [20], 83%; in assay [23] it was 31%. In addition, the ED50 result in the assay on Rattus norvegicus [12] and in the assay on Rattus norvegicus [2] was “inactive” throughout. The ED50 in the assay on Rattus norvegicus [18] was determined as 9.6 µmol/kg; in the assay on Rattus norvegicus [19] it was 12.8 µmol/kg.
Take `CCCN[C@H]1CCc2c(O)cccc2[C@H]1C`: the Activity in the assay with Rattus norvegicus [8] amounted to 80%; in the assay with Rattus norvegicus [24], 26%. The Body temp change in the assay on Rattus norvegicus [15] was -0.45 °C. For the same molecule, the Binding in assay [16] came out at 66%. Moreover, the values for the ED50 in the assay on Rattus norvegicus [25] and in the assay with Rattus norvegicus [26] were 4 µmol/kg and 5 µmol/kg, respectively.
As to `CCCN[C@@H]1CCc2c(OC)cccc2[C@@H]1C`, the Activity with Rattus norvegicus [1] came out at 132%; in the assay on Rattus norvegicus [27] it was 54%; in the assay with Rattus norvegicus [29], 95%; in the assay on Rattus norvegicus [30] it was 29%; in the assay on Rattus norvegicus [21], 159%. The results for the Temperature with Rattus norvegicus [9], in the assay with Rattus norvegicus [15] and in the assay with Rattus norvegicus [17] were 0.47 °C, 1.05 °C and 1.3 °C, respectively. For the same molecule, the Binding in [28] worked out at 41%; in assay [20], 85%. In addition, the ED50 with Rattus norvegicus [18] is 4.4 µmol/kg; in the assay on Rattus norvegicus [19], 4.6 µmol/kg.
`COc1cccc2c1CC[C@@H](N(C)C)[C@H]2C`: the Activity in the assay with Rattus norvegicus [1] was 100%; with Rattus norvegicus [27], 8%; in the assay on Rattus norvegicus [32], 62%; in the assay with Rattus norvegicus [6] it was 9%; with Rattus norvegicus [33] it was 15%. Also, the Temperature is -0.15 °C in the assay with Rattus norvegicus [11], 0.28 °C in the assay on Rattus norvegicus [15] and 1.6 °C with Rattus norvegicus [31]. For the same molecule, the Binding is 14% in [28], 60% in assay [20] and 40% in [34]. Moreover, the ED50 was 2.9 µmol/kg in the assay on Rattus norvegicus [18] and 2.2 µmol/kg in the assay on Rattus norvegicus [19].

For the origin of these results see ChEMBL document CHEMBL1123708, “Resolved cis- and trans-2-amino-5-methoxy-1-methyltetralins: central dopamine receptor agonists and antagonists” (1987).
